Measured values reported in ChEMBL document CHEMBL2321726, “Identification of selective inhibitors for human neuraminidase isoenzymes using C4,C7-modified 2-deoxy-2,3-didehydro-N-acetylneuraminic acid (DANA) analogues” (J Med Chem, 2013).

How the values were obtained:
Sialidase-4 = molecular target: T1, Sialidase-4 (Homo sapiens, UniProt Q8WWR8); experiment: Inhibition of human neuraminidase 4 using 4MU-NANA as substrate after 30 mins by fluorescence assay
T1 sequence (Q8WWR8 whole entry): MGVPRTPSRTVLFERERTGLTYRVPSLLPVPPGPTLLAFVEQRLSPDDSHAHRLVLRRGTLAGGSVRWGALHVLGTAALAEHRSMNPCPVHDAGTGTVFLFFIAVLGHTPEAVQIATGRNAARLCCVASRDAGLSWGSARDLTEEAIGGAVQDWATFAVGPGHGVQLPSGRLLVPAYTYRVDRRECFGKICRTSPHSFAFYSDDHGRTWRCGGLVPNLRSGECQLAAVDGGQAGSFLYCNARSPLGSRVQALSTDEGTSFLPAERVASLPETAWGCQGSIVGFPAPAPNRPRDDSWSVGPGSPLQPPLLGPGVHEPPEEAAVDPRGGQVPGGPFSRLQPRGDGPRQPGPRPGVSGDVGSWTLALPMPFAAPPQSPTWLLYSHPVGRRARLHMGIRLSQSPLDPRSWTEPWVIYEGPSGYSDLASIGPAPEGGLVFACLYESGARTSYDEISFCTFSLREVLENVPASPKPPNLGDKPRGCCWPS
Summary of the method: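 GST-fusion enzyme, assayed in 0.1 M sodium acetate pH 4.5. Inhibitor diluted 3-fold serially from 1 mM final, incubated 15 min at 37 °C with enzyme, then 4MU-NANA (50 μM final) 30 min at 37 °C. Four replicates; IC50 from nonlinear regression.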

Sialidase-3 [1] = molecular target: T2, Sialidase-3 (Homo sapiens, UniProt Q9UQ49); experiment: Inhibition of human neuraminidase 3 expressed in Escherichia coli using 4MU-NANA as substrate after 30 mins by fluorescence assay
T2 sequence (Q9UQ49 whole entry): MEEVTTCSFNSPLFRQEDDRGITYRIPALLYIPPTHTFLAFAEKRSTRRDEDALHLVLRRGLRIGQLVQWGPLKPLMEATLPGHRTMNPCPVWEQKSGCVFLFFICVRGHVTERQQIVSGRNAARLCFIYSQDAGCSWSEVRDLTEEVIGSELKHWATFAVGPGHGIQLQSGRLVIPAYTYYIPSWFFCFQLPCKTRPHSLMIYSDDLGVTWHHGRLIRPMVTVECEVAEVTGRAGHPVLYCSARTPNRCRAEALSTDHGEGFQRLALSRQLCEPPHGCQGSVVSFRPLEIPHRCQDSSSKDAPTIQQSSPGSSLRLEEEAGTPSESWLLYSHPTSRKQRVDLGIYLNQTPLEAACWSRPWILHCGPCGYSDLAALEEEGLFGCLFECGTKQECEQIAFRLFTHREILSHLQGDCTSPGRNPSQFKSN
Summary of the method: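 Enzyme made in E. coli as N-terminal MBP fusion. 0.1 M sodium acetate pH 4.5. 3-fold serial inhibitor dilutions from 1 mM final, 15 min preincubation with enzyme at 37 °C, then 4MU-NANA 50 μM final for 30 min at 37 °C. Glycinate pH 10.7 stop, fluorescence 365/445 nm. Quadruplicate points; IC50 by nonlinear regression.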

Sialidase-1 = Sialidase-1 (Homo sapiens, UniProt Q99519); experiment: Inhibition of human neuraminidase 1 using 4MU-NANA as substrate after 30 mins by fluorescence assay
Summary of the method: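 NEU1 purified per earlier protocol as complex with β-galactosidase and cathepsin A. 0.1 M sodium acetate, pH 4.5. Inhibitor in 3-fold serial dilutions from 1 mM final, preincubated with enzyme 15 min at 37 °C. 4MU-NANA (50 μM final) added, 30 min at 37 °C. Four replicates; IC50 by nonlinear regression.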

Neuraminidase = Neuraminidase (Vibrio cholerae, UniProt Q5IB64); experiment: Inhibition of Vibrio cholerae neuraminidase
Sialidase-3 [2] = molecular target: T2, Sialidase-3; experiment: Inhibition of human neuraminidase 3 expressed in Escherichia coli using 4MU-NANA as substrate measured for every 30 seconds for 60 mins by fluorescence assay
Summary of the method: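 Product formation at 37 °C read every 30 s for 60 min (ex 365/em 445 nm). Initial linear rates; Lineweaver–Burk slopes plotted against inhibitor concentration and fitted for Ki.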

| SMILES | IC50 (Sialidase-4) [µM] | IC50 (Sialidase-3 [1]) [µM] | IC50 (Sialidase-1) [µM] | IC50 (Neuraminidase) [µM] | Ki (Sialidase-3 [2]) [µM] |
| --- | --- | --- | --- | --- | --- |
| CC(=O)N[C@H]1[C@H](CNc2ccccc2)OC(C(=O)O)=C[C@@H]1N | > 1000 | 540 | > 1000 | > 1000 | – |
| CC(=O)N[C@H]1[C@H](CNc2ccccc2)OC(C(=O)O)=C[C@@H]1O | > 1000 | 370 | > 1000 | > 1000 | – |
| CC(=O)N[C@H]1[C@H](CNCc2ccccc2)OC(C(=O)O)=C[C@@H]1O | > 1000 | > 1000 | > 1000 | 470 | – |
| CC(=O)N[C@H]1[C@H](CNNCc2ccc(-c3ccccc3)cc2)OC(C(=O)O)=C[C@@H]1O | 200 | 70 | > 1000 | > 1000 | – |
| CC(=O)N[C@H]1[C@H]([C@H](O)[C@H](O)CO)OC(C(=O)O)=C[C@@H]1N=[N+]=[N-] | 1000 | 54 | 360 | 540 | – |
| CC(=O)N[C@@H]1[C@@H](N=[N+]=[N-])C=C(C(=O)O)O[C@H]1CNc1ccccc1 | 300 | 440 | > 1000 | > 1000 | – |
| CC(=O)N[C@@H]1[C@@H](N=[N+]=[N-])C=C(C(=O)O)O[C@H]1CNc1ccc(-c2ccccc2)cc1 | 210 | 50 | > 1000 | > 1000 | – |
| CC(=O)N[C@@H]1[C@@H](N=[N+]=[N-])C=C(C(=O)O)O[C@H]1CNOCc1ccccc1 | > 1000 | 24 | > 1000 | 550 | 8 |
| CC(=O)N[C@@H]1[C@@H](N=[N+]=[N-])C=C(C(=O)O)O[C@H]1CN(Cc1ccccc1)OCc1ccccc1 | 350 | 24 | > 1000 | > 1000 | – |
| CC(=O)N[C@@H]1[C@@H](N=[N+]=[N-])C=C(C(=O)O)O[C@H]1CNNc1ccccc1 | > 1000 | 20 | > 1000 | > 1000 | 11 |
| CC(=O)N[C@H]1[C@H]([C@H](O)[C@H](O)CO)OC(C(=O)O)=C[C@@H]1N | 720 | 180 | > 1000 | > 1000 | – |
| CC(=O)N[C@H]1[C@H]([C@H](O)[C@H](O)CO)OC(C(=O)O)=C[C@@H]1O [NEU5AC2EN] | – | 6.3 | – | 170 | 2.2 |
